Reference: ChEMBL document CHEMBL5108057, “Development of MAO-A and 5-HT2AR Dual Inhibitors with Improved Antidepressant Activity” (J Med Chem, 2022)
The source made the active and inactive calls. The calls are words filed in the database; no cut-off is given here.

How the values were obtained:
[1] = Cytotoxicity against rat PC-12 cells assessed as reduction in cell growth measured after 48 hrs by MTT assay; type: toxicity, cell-based
Summary of the method: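 MTT assay: PC12, SH-SY5Y or L02 cells at 5.0 × 10^3 per well were grown for 24 h, treated with compound dilutions from 10 mM DMSO stocks, and cultured 48 h. MTT was then added for 4 h at 37 °C, formazan dissolved in DMSO, and absorbance read at 570 nm. Viability is relative to blank control; IC50 from three repeats. Media contained 10% FBS.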

[2] = species: Danio rerio; assay: Antidepressant activity in reserpine-induced zebrafish AB depression model assessed as decrease in immobility time at 0.1 to 1 uM pretreated for 40 mins with reserpine followed by compound addition and measured for 7 days by open field test; type: functional, organism-based; conditions: dose 0.1-1 µM, time 7.0 day
Summary of the method: (§1)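 Zebrafish were exposed to 10 mg/L reserpine for 40 min. Compound (0.1, 0.5, 1 μM) or fluoxetine (1 μM) was given 24 h later for 7 days. Fish kept at 28.5 °C on a 14 h light/10 h dark cycle. Open-field and novel tank tests were video-tracked for distance, velocity, immobility and time in the top. Mean ± SD, n = 6.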

[3] = species: Danio rerio; assay: Antidepressant activity in reserpine-induced zebrafish AB depression model assessed as increase in distance traveled at 0.1 to 1 uM pretreated for 40 mins with reserpine followed by compound addition and measured for 7 days by open field test; type: functional, organism-based; conditions: dose 0.1-1 µM, time 7.0 day; summary of the method: as §1
[4] = species: Danio rerio; assay: Antidepressant activity in reserpine-induced zebrafish AB depression model assessed as increase in exploratory ability at 0.1 to 1 uM pretreated for 40 mins with reserpine followed by compound addition and measured for 7 days by novel tank test; type: functional, organism-based; conditions: dose 0.1-1 µM, time 7.0 day; summary of the method: as §1
[5] = tested on: Mus musculus; assay: Antidepressant activity in reserpine-induced ICR mouse model assessed as increase in total distance traveled at 10 to 20 mg/kg pretreated with reserpine for 3 days followed by compound addition for 1 week by open field test; type: functional, organism-based; conditions: dose 10-20 mg/kg, time 1.0 weeks
Summary of the method: (§2)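 Body weight was recorded daily. OFT: 5 min session scoring distance, speed, rearing and dejection. FST and TST: 6 min, with immobility scored over the last 4 min. Mean ± SD, n = 6; one-way ANOVA and t-test.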

[6] = tested on: Mus musculus; assay: Antidepressant activity in reserpine-induced ICR mouse model assessed as increase in movement speed at 10 to 20 mg/kg pretreated with reserpine for 3 days followed by compound addition for 1 week by open field test; type: functional, organism-based; conditions: dose 10-20 mg/kg, time 1.0 weeks; summary of the method: as §2
[7] = tested on: Mus musculus; assay: Antidepressant activity in reserpine-induced ICR mouse model assessed as increase in mobility at 10 to 20 mg/kg pretreated with reserpine for 3 days followed by compound addition for 1 week by open field test; type: functional, organism-based; conditions: dose 10-20 mg/kg, time 1.0 weeks; summary of the method: as §2
[8] = tested on: Mus musculus; assay: Antidepressant activity in reserpine-induced ICR mouse model assessed as increase the number of rearing at 10 to 20 mg/kg pretreated with reserpine for 3 days followed by compound addition on day 4 to 10 by open field test; type: functional, organism-based; conditions: dose 10-20 mg/kg, time 6.0 day; summary of the method: as §2
[9] = tested on: Mus musculus; assay: Antidepressant activity in reserpine-induced ICR mouse model assessed as reduction in immobility time at 10 to 20 mg/kg pretreated with reserpine for 3 days followed by compound addition on day 4 to 10 by forced swimming test; type: functional, organism-based; conditions: dose 10-20 mg/kg, time 6.0 day; summary of the method: as §2
[10] = tested on: Mus musculus; assay: Antidepressant activity in chronic unpredictable mild stress ICR mouse model assessed as increase in total distance traveled at 10 to 20 mg/kg administered for 2 weeks by open field test; type: functional, organism-based; conditions: dose 10-20 mg/kg
Summary of the method: (§3)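 ICR mice received CUMS for 4 weeks: 11 stressors given randomly twice daily, 42 days in total. OFT: 5 min session scoring distance, speed, rearing and dejection. FST/TST: 6 min, with immobility scored over the last 4 min. Sucrose preference test was also run. Mean ± SD, n = 6.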

[11] = tested on: Mus musculus; assay: Antidepressant activity in chronic unpredictable mild stress ICR mouse model assessed as decrease in immobility time at 10 to 20 mg/kg measured after 2 weeks by tail suspension test; type: functional, organism-based; conditions: dose 10-20 mg/kg; summary of the method: as §3
[12] = tested on: Mus musculus; assay: Antidepressant activity in chronic unpredictable mild stress ICR mouse model assessed as decrease in immobility time at 10 to 20 mg/kg measured after 2 weeks by forced swimming test; type: functional, organism-based; conditions: dose 10-20 mg/kg; summary of the method: as §3
[13] = Toxicity in mouse assessed as toxic effect on liver at 10 to 20 mg/kg by H and E staining based assay; type: organism-based; conditions: in vivo, dose 10-20 mg/kg
Summary of the method: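 Mice given compound at 10 or 20 mg/kg, with fluoxetine 20 mg/kg as comparator. Paraffin tissue sections of 4 μm were cut. Staining: hematoxylin 5 min, 75% HCl-ethanol differentiation 30 s, eosin 2 min. Organs (liver, kidney, lung, heart, spleen) examined at ×400; hippocampus (CA1, CA3, DG) at ×200.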

[14] = tested on: Mus musculus; assay: Antidepressant activity in reserpine-induced mouse assessed as downregulation of 5-HT2AR expression at 10 to 20 mg/kg pretreated with reserpine for 3 days followed by compound addition on day 4 to 10 by Western blot analysis; type: functional, organism-based; conditions: dose 10-20 mg/kg, time 6.0 day
Summary of the method: (§4)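 Whole-brain protein was quantified by BCA and diluted to 3 mg/mL, then run on 4−20% SDS-PAGE and blotted. Primary antibody at 4 °C overnight, secondary 1 h at room temperature. 5-HT1AR and 5-HT2AR levels are relative; mean ± SD, n = 3.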

[15] = tested on: Mus musculus; assay: Antidepressant activity in reserpine-induced mouse assessed as increase in 5-HT1AR expression at 10 to 20 mg/kg pretreated with reserpine for 3 days followed by compound addition on day 4 to 10 by Western blot analysis; type: functional, organism-based; conditions: dose 10-20 mg/kg, time 6.0 day; summary of the method: as §4
[16] = AUC(0 to 24 hrs) in Sprague-Dawley rat at 2 mg/kg, iv measured upto 1440 mins by LC-MS/MS analysis; type: ADME, organism-based; set-up: dose 2 mg/kg, time < 1440 min, route iv; conditions: in vivo
[17] = MRT infinity in Sprague-Dawley rat at 2 mg/kg, iv measured upto 1440 mins by LC-MS/MS analysis; type: ADME, organism-based; conditions: in vivo
[18] = Half life in Sprague-Dawley rat at 10 mg/kg, IG measured upto 1440 mins by LC-MS/MS analysis; type: ADME, organism-based; conditions: in vivo, po
[19] = Cmax in Sprague-Dawley rat at 2 mg/kg, iv measured upto 1440 mins by LC-MS/MS analysis; type: ADME, organism-based; set-up: time < 1440 min, dose 2 mg/kg, route iv; conditions: in vivo
[20] = Cmax in Sprague-Dawley rat at 10 mg/kg, IG measured upto 1440 mins by LC-MS/MS analysis; type: ADME, organism-based; set-up: time < 1440 min, dose 10 mg/kg, route ig; conditions: in vivo, po
[21] = Clearance in Sprague-Dawley rat at 10 mg/kg, IG measured upto 1440 mins by LC-MS/MS analysis; type: ADME, organism-based; conditions: in vivo, po

AUC(0-t) at 24 h [16]: 2230 ng·h/mL
MRT inf [17]: 4.19 h
half-life [18]: 5.22 h
Cmax [19]: 673 ng/mL
Cmax [20]: 99.7 ng/mL
CL/F [21]: 346 mL/min/kg
SMILES: O=C1c2ccccc2-c2nccc3cc(OCCCCCN4CCN(c5ccccc5F)CC4)cc1c23
IC50 at 48 h [1]: > 10 µM
Activity [2]: Active
Activity [3]: Active
Activity [4]: Active
Activity [5]: Active
Activity [6]: Active
Activity [7]: Active
Activity [8]: Active
Activity [9]: Active
Activity [10]: Active
Activity [11]: Active
Activity [12]: Active
Activity [13]: Non-Toxic
Activity [14]: Active
Activity [15]: Active
